Experiments:
Type in all cases: ADME
[1] = Drug metabolism in human intestine microsomes assessed as 17-epiestriol-3-glucuronide formation after 15 to 60 mins by Michaelis-Menten equation analysis in presence of UDPGA
In short: (§1)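 Pooled human intestine microsomes (6 donors), 0.5 or 10 µg, with alamethicin at 5% of total protein. Incubated with 50 mM phosphate pH 7.4, 10 mM MgCl₂, 5 mM UDPGA and 10% DMSO for 15–60 min at 37°C. Each glucuronide regioisomer quantified by HPLC, in triplicate, with substrate consumption at or below 10%.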

[2] = biological target: T1, UDP-glucuronosyltransferase 2B17 (Homo sapiens, UniProt O75795); test: Drug metabolism assessed as recombinant human C-terminal His-tagged UGT2B17-mediated 13-epiestradiol-3-glucuronide formation at 200 uM after 15 to 60 mins by HPLC analysis in presence of UDPGA; conditions: recombinant enzyme
T1 sequence (O75795 whole entry): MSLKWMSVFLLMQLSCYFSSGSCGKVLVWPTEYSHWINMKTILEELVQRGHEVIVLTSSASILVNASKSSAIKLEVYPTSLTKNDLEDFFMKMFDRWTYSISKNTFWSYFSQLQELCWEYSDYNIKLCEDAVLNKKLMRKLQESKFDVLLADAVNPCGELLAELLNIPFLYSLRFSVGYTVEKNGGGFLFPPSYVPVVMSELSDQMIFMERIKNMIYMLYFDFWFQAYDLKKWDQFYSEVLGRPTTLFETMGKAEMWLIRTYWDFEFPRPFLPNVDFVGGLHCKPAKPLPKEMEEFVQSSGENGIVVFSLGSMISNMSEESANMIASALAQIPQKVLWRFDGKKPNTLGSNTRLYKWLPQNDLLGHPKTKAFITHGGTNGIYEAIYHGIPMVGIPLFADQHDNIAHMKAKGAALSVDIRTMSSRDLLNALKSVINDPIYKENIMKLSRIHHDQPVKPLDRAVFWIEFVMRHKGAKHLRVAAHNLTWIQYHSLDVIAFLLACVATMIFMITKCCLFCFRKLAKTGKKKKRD
In short: (§2)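 Screening at a single substrate concentration of 200 μM, in triplicate. The reaction used 5 or 50 µg of UGT-enriched insect cell membranes in 50 mM phosphate pH 7.4 with 10 mM MgCl₂ and 5 mM UDPGA, 10% final DMSO. Incubation was 15–60 min at 37°C. Perchloric acid stopped the reaction and supernatants were analysed by HPLC. Controls lacked UDPGA. Rates were normalized to relative UGT expression level.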

[3] = biological target: UDP-glucuronosyltransferase 1A10 (Homo sapiens, UniProt Q9HAW8, F93G); test: Drug metabolism assessed as human UGT1A10 F93G mutant-mediated 13-epiestradiol-3-glucuronide formation at 200 uM after 15 to 60 mins by HPLC analysis in presence of UDPGA; in short: as §2
[4] = biological target: T2, UDP-glucuronosyltransferase 2B7 (Homo sapiens, UniProt P16662); test: Inhibition of recombinant human C-terminal His-tagged UGT2B7 after 15 to 60 mins by Michaelis-Menten equation analysis in presence of UDPGA
T2 sequence (P16662 whole entry): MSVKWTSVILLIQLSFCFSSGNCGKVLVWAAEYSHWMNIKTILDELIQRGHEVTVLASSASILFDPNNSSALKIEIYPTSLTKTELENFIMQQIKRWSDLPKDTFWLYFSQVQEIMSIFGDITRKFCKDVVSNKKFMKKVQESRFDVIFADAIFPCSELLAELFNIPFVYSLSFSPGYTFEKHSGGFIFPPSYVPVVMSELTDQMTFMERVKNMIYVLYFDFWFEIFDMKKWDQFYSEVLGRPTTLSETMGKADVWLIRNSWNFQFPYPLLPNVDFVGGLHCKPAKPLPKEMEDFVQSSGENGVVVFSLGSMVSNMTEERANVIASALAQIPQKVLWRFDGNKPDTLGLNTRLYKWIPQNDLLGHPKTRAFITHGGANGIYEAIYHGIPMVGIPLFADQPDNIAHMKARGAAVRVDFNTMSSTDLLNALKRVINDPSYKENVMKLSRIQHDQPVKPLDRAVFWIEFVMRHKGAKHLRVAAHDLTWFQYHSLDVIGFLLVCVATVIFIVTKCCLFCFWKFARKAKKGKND
In short: (§3)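 Kinetics with His-tagged UGT-enriched insect-cell membranes (5 or 50 µg): aglycone 0.2–300 µM in 10% DMSO, 5 mM UDPGA, 10 mM MgCl₂, 50 mM phosphate pH 7.4, 15–60 min at 37°C. Substrate consumption kept at or below 10%. Glucuronides quantified by HPLC in triplicate, rates normalized to expression, and data fitted to Michaelis-Menten.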

[5] = biological target: T3, UDP-glucuronosyltransferase 1A8 (Homo sapiens, UniProt Q9HAW9); test: Drug metabolism assessed as recombinant human C-terminal His-tagged UGT1A8-mediated 16-epiestriol-3-glucuronide formation after 15 to 60 mins by Michaelis-Menten equation analysis in presence of UDPGA; conditions: recombinant enzyme
T3 sequence (Q9HAW9 whole entry): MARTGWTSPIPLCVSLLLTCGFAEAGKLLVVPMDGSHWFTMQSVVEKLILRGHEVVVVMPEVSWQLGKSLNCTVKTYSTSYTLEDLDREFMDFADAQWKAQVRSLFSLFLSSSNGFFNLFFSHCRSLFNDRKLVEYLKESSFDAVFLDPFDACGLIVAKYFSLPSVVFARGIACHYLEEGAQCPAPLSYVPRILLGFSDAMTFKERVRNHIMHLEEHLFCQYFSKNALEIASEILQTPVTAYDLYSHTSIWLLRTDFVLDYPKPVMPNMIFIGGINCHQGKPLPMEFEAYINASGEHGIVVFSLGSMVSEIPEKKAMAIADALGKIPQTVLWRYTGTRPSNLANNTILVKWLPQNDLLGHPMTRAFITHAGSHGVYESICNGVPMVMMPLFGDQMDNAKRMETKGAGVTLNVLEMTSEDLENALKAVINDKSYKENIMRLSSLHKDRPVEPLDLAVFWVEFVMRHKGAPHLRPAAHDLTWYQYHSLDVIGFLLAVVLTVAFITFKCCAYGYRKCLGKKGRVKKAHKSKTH

[6] = Drug metabolism in human intestine microsomes assessed as 16-epiestriol-16-glucuronide formation after 15 to 60 mins by Michaelis-Menten equation analysis in presence of UDPGA; in short: as §1
[7] = system: Liver microsome; test: Drug metabolism in human liver microsomes assessed as 16-epiestriol-3-glucuronide formation after 15 to 60 mins by Michaelis-Menten equation analysis in presence of UDPGA
In short: as §1, with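 “liver” for “intestine”, “(30” for “(6”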

[8] = biological target: T2, UDP-glucuronosyltransferase 2B7; test: Drug metabolism assessed as recombinant human C-terminal His-tagged UGT2B7-mediated estriol-16-glucuronide formation after 15 to 60 mins by Michaelis-Menten equation analysis in presence of UDPGA; conditions: recombinant enzyme; in short: as §3
[9] = biological target: T1, UDP-glucuronosyltransferase 2B17; test: Drug metabolism assessed as recombinant human C-terminal His-tagged UGT2B17-mediated estriol-17-glucuronide formation after 15 to 60 mins by Michaelis-Menten equation analysis in presence of UDPGA; conditions: recombinant enzyme

Chain of UDP-glucuronosyltransferase 1A10 (Q9HAW8 26-530 F93G limits assumed): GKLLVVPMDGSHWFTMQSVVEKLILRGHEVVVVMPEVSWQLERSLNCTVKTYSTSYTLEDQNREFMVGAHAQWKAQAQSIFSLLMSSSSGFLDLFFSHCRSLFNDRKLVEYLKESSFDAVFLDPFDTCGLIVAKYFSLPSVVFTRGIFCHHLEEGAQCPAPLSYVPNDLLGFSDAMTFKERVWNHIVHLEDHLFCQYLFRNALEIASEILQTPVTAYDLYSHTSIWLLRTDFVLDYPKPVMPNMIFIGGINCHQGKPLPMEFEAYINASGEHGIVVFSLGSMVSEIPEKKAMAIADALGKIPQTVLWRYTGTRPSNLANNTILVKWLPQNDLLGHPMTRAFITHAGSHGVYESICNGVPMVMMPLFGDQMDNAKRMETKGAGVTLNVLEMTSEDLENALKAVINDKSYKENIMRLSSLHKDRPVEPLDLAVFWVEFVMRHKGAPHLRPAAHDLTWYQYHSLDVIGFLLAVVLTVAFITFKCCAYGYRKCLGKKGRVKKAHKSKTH

C[C@]12CC[C@@H]3c4ccc(O)cc4CC[C@H]3[C@@H]1C[C@@H](O)[C@H]2O
Km [1]: 251 µM | Vmax [1]: 1239 pmol/min/mg

C[C@@]12CC[C@@H]3c4ccc(O)cc4CC[C@H]3[C@@H]1CC[C@@H]2O
Drug metabolism [2]: metabolite_detected | Drug metabolism [3]: metabolite_detected

C[C@]12CC[C@@H]3c4ccc(O)cc4CC[C@H]3[C@@H]1C[C@H](O)[C@@H]2O [EPIESTRIOL]
Ki [4]: 162 µM | Drug metabolism [5]: 0.5 pmol/min/mg | Km [6]: 43 µM | Vmax [6]: 1480 pmol/min/mg | Km [7]: 2380 µM | Vmax [7]: 569 pmol/min/mg

C[C@]12CC[C@@H]3c4ccc(O)cc4CC[C@H]3[C@@H]1C[C@@H](O)[C@@H]2O [ESTRIOL]
Drug metabolism [8]: 1200 pmol/min/mg | Drug metabolism [9]: 4 pmol/min/mg
